A short description of data set [1]: folding enthalpy; higher = less favourable; fluorescence melt of hairpins on a sequencing array, two-state fit. To be noted: sodium 0.088 M. The procedure, abridged:
(§1)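 Folding enthalpy and melting temperature were estimated with bootstrapped two-state fits and combined across four replicates by inverse-variance weighting, with fitted temperatures raised by 9.35 °C to match UV melts. The data were Cy3 fluorescence of library hairpins, with annealed Cy3 and quencher oligos, on a sequenced MiSeq flow cell in 50 mM Na-HEPES pH 8.0, 25 mM NaCl, imaged in 2.5 °C steps up to 60 °C and normalised to pre-quench Cy3 and control constructs.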

The nature of data set [2]: melting temperature; fluorescence melt of hairpins on a sequencing array, two-state fit, raised by 9.35 °C to match UV melts. To be noted: sodium 0.088 M. The procedure, abridged: as §1

Turning to GCTGCAGGAAACTGCGGC ((.((((....)))).)), the folding enthalpy in data set [1] was -41.5 kcal/mol. In addition, the Tm in data set [2] was found to be 61.6 °C.

For the sequence GATCGGTGCTCCGATC ((((((....)))))), in data set [1], the folding enthalpy was -40.8 kcal/mol. Further, the Tm in data set [2] turned out to be 57.9 °C.

As for GGGAGTCGAAAGACCCC (((.(((....)))))), the folding enthalpy in data set [1] was -32.7 kcal/mol. Further, the Tm in data set [2] came out at 56.7 °C.

With GATCAATCGCTTGATC ((((((....)))))), in data set [1], the folding enthalpy is -44.9 kcal/mol. Also, the Tm in data set [2] was 45.5 °C.

Turning to GAAATCACGAAAGTGTTC (((..(((....)))))), in data set [1], the folding enthalpy was -9 kcal/mol. Besides, the Tm in data set [2] was 20.8 °C.

As for GATCGCATATGCGATC ((((((....)))))), in data set [1], the folding enthalpy is -33.8 kcal/mol. For the same sequence, in data set [2], the Tm was found to be 68.8 °C.

For the sequence GCGCAGGGAAACCCACGC (((..((....))..))), the folding enthalpy in data set [1] is -26.7 kcal/mol. Also, the Tm in data set [2] stood at 43.9 °C.

As for GTGTCCGGAAACAGACAC (((((.(....).))))), the folding enthalpy in data set [1] is -30.1 kcal/mol. For the same sequence, in data set [2], the Tm came to 44.9 °C.

Take GATCCGAGCCCGGATC ((((((....)))))): in data set [1], the folding enthalpy is -35.6 kcal/mol. Also, in data set [2], the Tm is 55.3 °C.

For the sequence GTTTTGCCGAAAGGCAAC (((..(((....)))))), in data set [1], the folding enthalpy is -8.44 kcal/mol. Besides, the Tm in data set [2] is 36 °C.

For the sequence GGTTTCGAAAGAACGACC ((((((....)))..))), the folding enthalpy in data set [1] is -14.4 kcal/mol. In data set [2], the Tm was 29.6 °C.

In the case of GCTGAGCGAAAGCAGAGC (((..((....))..))), in data set [1], the folding enthalpy is -17 kcal/mol. For the same sequence, in data set [2], the Tm was 45.9 °C.

With GTCTCCGAAAGGAACGAC ((((((....)))..))), in data set [1], the folding enthalpy was -23.5 kcal/mol. Moreover, the Tm in data set [2] came out at 36.3 °C.

Take GACCTCCGAAAGGAAGTC (((.(((....))).))): the folding enthalpy in data set [1] is -26.1 kcal/mol. Also, in data set [2], the Tm was found to be 44.7 °C.

Regarding GATCATCCTATGATC ((((((...)))))), the folding enthalpy in data set [1] is -33.1 kcal/mol. Moreover, the Tm in data set [2] stood at 48.3 °C.

For GACGCCGAAAGGCTGTC ((((((....))).))), the folding enthalpy in data set [1] is -18.4 kcal/mol. The Tm in data set [2] came to 56.9 °C.

GCACCAGGAAACTAGTGC ((((.((....)).)))): the folding enthalpy in data set [1] was -29.2 kcal/mol. In data set [2], the Tm came to 40.2 °C.

In the case of GGGCACGAAAGTGCACCC ((((((....)))..))), in data set [1], the folding enthalpy was -10.8 kcal/mol. In data set [2], the Tm was 58.2 °C.

With GGGATGGGAAACCATTCC ((.((((....)))).)), in data set [1], the folding enthalpy is -31.1 kcal/mol. The Tm in data set [2] was determined as 50.2 °C.

For the sequence GGAGGCGAAAGCCTCTCC ((((((....)))..))), the folding enthalpy in data set [1] is -8.68 kcal/mol. Further, in data set [2], the Tm came to 54.2 °C.

As for GATCTAAATGTAGATC ((((((....)))))), in data set [1], the folding enthalpy is -26.8 kcal/mol. Moreover, the Tm in data set [2] came out at 36.7 °C.

On to GTAACACGAAAGTGGTAC (((.(((....))).))), for which the folding enthalpy in data set [1] was -41.3 kcal/mol. In data set [2], the Tm was determined as 55.1 °C.

Regarding GATGTGCGAAAGCAGATC (((.(((....))).))), in data set [1], the folding enthalpy is -32.7 kcal/mol. In addition, in data set [2], the Tm was 52.5 °C.

GGAACTCGAAAGAGATCC (((.(((....))).))): in data set [1], the folding enthalpy is -34.4 kcal/mol. In data set [2], the Tm was 49.5 °C.

Regarding GGCTCCGAAAGGAAGCC ((((((....))).))), in data set [1], the folding enthalpy is -37.7 kcal/mol. For the same sequence, in data set [2], the Tm was 64.1 °C.

On to GCTCGTGGAAACATGAGC ((((.((....)).)))), for which the folding enthalpy in data set [1] was -37.1 kcal/mol. For the same sequence, in data set [2], the Tm came to 54.5 °C.

Regarding GCACTCGAAAGAGAATGC ((((((....)))..))), the folding enthalpy in data set [1] was -24.6 kcal/mol. In data set [2], the Tm was 35.1 °C.

Take GATCAGCGTCTGATC ((((((...)))))): in data set [1], the folding enthalpy was -38.8 kcal/mol. For the same sequence, in data set [2], the Tm was 49.9 °C.

Regarding GTATTGACGAAAGTCTAC (((..(((....)))))), the folding enthalpy in data set [1] was -8.47 kcal/mol. For the same sequence, in data set [2], the Tm amounted to 25.1 °C.

As to GGCGTCGAAAGACCTGCC ((((((....)))..))), the folding enthalpy in data set [1] is -18.5 kcal/mol. Besides, the Tm in data set [2] came to 46.6 °C.

The values are drawn from the array DNA melting data of Ke et al. (doi:10.1101/2024.01.08.574731).
